Results from ChEMBL document CHEMBL3822382 (Eur J Med Chem, 2016).
Active and inactive are the calls of the source. No cut-off for these calls is given here.

Key:
[1] = Growth inhibition of human MCF7/Topo cells after 24 hrs by MTT assay; assay type: functional, cell-based
Outline: (§1)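 Cells seeded at 5000/well (Ea.hy926 10,000/well) and exposed for 24 h to dilution series of 100 µM–5 pM, with DMSO as solvent control. MTT (0.5 mg/mL final) for 2 h. Formazan dissolved in SDS/acetic acid/DMSO and read at 570 nm against a 630 nm background. Viability taken relative to DMSO controls; IC50 from dose–response curves, mean of four independent experiments.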

[2] = Growth inhibition of human KB-V1/Vbl cells after 24 hrs by MTT assay; assay type: functional; outline: as §1
[3] = Growth inhibition of human HCT116 cells expressing wild type p53 after 72 hrs by MTT assay; assay type: functional, cell-based; conditions: HCT-116, 72 h
Outline: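 HCT-116 cells, p53 wild-type or p53-/-, seeded at 5000/well and treated 72 h with dilution series (100 µM–5 pM) or DMSO. MTT 0.5 mg/mL for 2 h, absorbance at 570/630 nm. Viability relative to DMSO controls; IC50 from dose–response curves, mean of three independent experiments ± S.D.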

HT-29 [4] = experiment: Cell cycle arrest in combretastatin A-4 resistant human HT-29 cells assessed as mitotic cells at 50 nM after 24 hrs by propidium iodide/immuno-staining method (reference value: 3.1 to 3.2%); assay type: functional
HT-29 [5] = experiment: Cell cycle arrest in combretastatin A-4 resistant human HT-29 cells assessed as accumulation at S phase at 50 nM after 24 hrs by propidium iodide staining-based flow cytometry (reference value: 13.7 +/- 0.3%); assay type: functional
[6] = Cell cycle arrest in human 518A2 cells assessed as accumulation at subG1 phase at 100 nM after 24 hrs by propidium iodide staining-based flow cytometry (reference value: 3.8%); assay type: functional
[7] = Cell cycle arrest in human 518A2 cells assessed as accumulation at G1 phase at 100 nM after 24 hrs by propidium iodide staining-based flow cytometry (reference value: 49.5%); assay type: functional
[8] = Cell cycle arrest in human HCT116 cells expressing wild type p53 assessed as accumulation at subG1 phase at 50 nM after 24 hrs by propidium iodide staining-based flow cytometry (reference value: 7.1%); assay type: functional; conditions: HCT-116
[9] = Cell cycle arrest in human HCT116 cells expressing wild type p53 assessed as accumulation at G1 phase at 100 nM after 24 hrs by propidium iodide staining-based flow cytometry (reference value: 56.7%); assay type: functional; conditions: HCT-116
[10] = Cell cycle arrest in human MCF7/Topo cells assessed as accumulation at G1 phase at 100 nM after 24 hrs by propidium iodide staining-based flow cytometry (reference value: 47.8%); assay type: functional
[11] = Cell cycle arrest in human 518A2 cells assessed as G2/M index ratio at 100 nM after 24 hrs by propidium iodide staining-based flow cytometry relative to control; assay type: functional
EA.hy 926 = experiment: Antivascular activity in human EAhy926 cells assessed as disruption of preformed blood vessel lke network at 250 nM after 16 hrs by matrigel based tube formation assay; assay type: functional, cell-based
Outline: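 Ea.hy926 cells (100,000/well) were seeded on Matrigel-coated coverslips and allowed 12 h to form vessel-like networks. Test agent (CA-4 100 nM; indoles 250 nM) or DMSO was then added for 16 h, and networks were documented by light microscopy. Viability was checked by 2 h MTT (0.5 mg/mL) relative to DMSO controls.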

[12] = Cytotoxicity against human EAhy926 cells assessed as cell viability at 250 nM after 16 hrs by MTT assay relative to control; assay type: cell-based, EA.hy 926; conditions: read-out: Activity
Outline: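 Ea.hy926 cells (100,000/well) placed on Matrigel-coated coverslips and left 12 h to form networks, then given 250 nM for 16 h. Viability measured by 2 h incubation with 0.5 mg/mL MTT and formazan absorbance, calculated relative to DMSO controls.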

Chorioallantoic membrane [13] = experiment: Antivascular activity in fertilized white leghorn chicken egg chorioallantoic membrane assessed as disruption of preformed blood vessel at 2.5 nmol after 12 hrs by stereomicroscopic analysis; assay type: functional, tissue-based; conditions: Gallus gallus
HT-29 [14] = experiment: Antivascular activity against in combretastatin A-4 resistant human HT-29 cells xenografted in fertilized white leghorn chicken egg chorioallantoic membrane assessed as blood vessel hemorrhage at 5 nmol after 24 hrs by hematoxylin and eosin staining based stereomicroscopic analysis; assay type: functional, cell-based
Outline: (§2)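 Pellets of 1 × 10⁶ HT-29 cells in 10 μL of 1:1 matrigel/serum-free RPMI (gelled 30 min, 37 °C) were placed on the CAM of fertilized eggs and left 48 h. Then 100 μL of a 50 μM PBS dilution (5 nmol) was pipetted outside a silicon ring around the pellet; DMSO served as control. After 24 h, stereomicroscopy was done, and micro-xenografts were explanted, formalin-fixed, paraffin-embedded and HE-stained.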

HT-29 [15] = experiment: Antivascular activity against in combretastatin A-4 resistant human HT-29 cells xenografted in fertilized white leghorn chicken egg chorioallantoic membrane assessed as loss of cell to cell interaction at 5 nmol after 24 hrs by hematoxylin and eosin staining based stereomicroscopic analysis; assay type: functional; outline: as §2
1411HP [16] = experiment: Vascular disrupting activity against multidrug resistant human 1411HP cells xenografted in athymic nude mouse assessed as discoloration of tumor at 100 mg/kg, ip after 24 hrs; assay type: functional, organism-based
Outline: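 Athymic nude mice carried subcutaneous flank xenografts from 8 million cells in PBS. A single intraperitoneal dose of 100 mg/kg was given, and tumor discoloration was photographed 24 h later.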

1411HP [17] = experiment: Vascular disrupting activity against multidrug resistant human 1411HP cells xenografted in athymic nude mouse assessed as tumor necrosis at 100 mg/kg, ip after 24 hrs by hematoxylin and eosin staining based microscopic analysis; assay type: functional, organism-based
Outline: (§3)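 Athymic nude mice carried subcutaneous flank xenografts from 8 million cells. A single intraperitoneal dose of 100 mg/kg was given. After 24 h tumors were explanted, fixed in 5% formalin, paraffin-embedded and HE-stained for microscopic examination of vessels, hemorrhage and necrosis.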

A2780cisR = experiment: Vascular disrupting activity against human A2780cis cells xenografted in athymic nude mouse assessed as disruption of blood vessel at 100 mg/kg, ip after 24 hrs by hematoxylin and eosin staining based microscopic analysis; assay type: functional, organism-based; outline: as §3
518A2 = experiment: Effect on microtubule structure in human 518A2 cells at 100 nM incubated for 24 hrs by DAPI staining based immunofluorescence microscopic analysis; assay type: cell-based
Outline: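 518A2 cells (25,000/well) on coverslips treated 24 h with 100 nM. Cells fixed in 4% formaldehyde, permeabilized and blocked (Triton X-100/BSA). Stained with mouse anti-alpha-tubulin (37 °C, 1 h) and AlexaFluor-488 secondary; nuclei counterstained with DAPI (1 µg/mL). Imaged by fluorescence microscopy at 400×.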

Chorioallantoic membrane [18] = experiment: Antivascular activity in fertilized white leghorn chicken egg chorioallantoic membrane assessed as disruption of preformed blood vessel at 5 nmol after 12 hrs by stereomicroscopic analysis; assay type: functional, tissue-based; conditions: Gallus gallus
Outline: (§4)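 Fertilized white leghorn SPF eggs were incubated to day 5 at 37 °C and 50–60% humidity. A shell window was cut, 6 mm silicon rings were placed on developing CAM vessels, and eggs were incubated another 24 h. Compound (500 μM in PBS; 10 μL = 5 nmol, 20 μL = 10 nmol) or DMSO was pipetted inside the ring. Vessel changes were imaged by stereomicroscope at 0, 12 and 24 h.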

Chorioallantoic membrane [19] = experiment: Antivascular activity in fertilized white leghorn chicken egg chorioallantoic membrane assessed as blood vessel hemorrhage at 5 nmol after 12 hrs by stereomicroscopic analysis; assay type: functional, tissue-based; conditions: Gallus gallus; outline: as §4

SMILES	IC50 [1]	IC50 [2]	IC50 [3]	Activity [8]	Activity [9]	Activity [10]	Activity (EA.hy 926)	viability at 16 h, 0.25 µM [12]	also measured
COc1cc(-c2ncn(C)c2-c2ccc3c(c2)c(Cl)cn3C)cc(Br)c1OC.Cl	18.8 nM	25.4 nM	27.4 nM	16.2%	9%	14.4%	Active	> 90%	Activity (HT-29 [4]): 28%; Activity (HT-29 [5]): 13.5%; Activity [6]: 7.4%; Activity [7]: 41%; Ratio [11]: 1.5; Activity (Chorioallantoic membrane [13]): Active; Activity (HT-29 [14]): Active; Activity (HT-29 [15]): Active; Activity (1411HP [16]): Active; Activity (1411HP [17]): Active; Activity (A2780cisR): Active
COc1cc(-c2ncn(C)c2-c2ccc3c(c2)c(Cl)cn3C)cc(OC)c1OC	20.2 nM	26 nM	9.5 nM	30.6%	9.3%	16.5%	Active	> 90%	Activity (518A2): inactive; Activity (Chorioallantoic membrane [18]): Active; Activity (Chorioallantoic membrane [19]): Active
